Assays:
HL-60 = assay: Cytotoxicity against human HL60 cell line by MTS assay; type: functional, cell-based
Summary of the method: (§1)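 Cells kept at 37 °C in humidified 5% CO2/95% air and seeded at 700 cells/well (H460) or 27 500 cells/well (HL-60). Log-phase cells were exposed in triplicate to serial drug dilutions for 72 h; stocks in DMSO, PBS or DMF, final organic solvent under 0.1%. MTS/PMS added for 3 h, A490 read. IC50 from sigmoidal dose-response fit; mean of at least three experiments.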

NCI-H460 = assay: Cytotoxicity against human H460 cell line by MTS assay; type: functional, cell-based; summary of the method: as §1

Row | Structure (SMILES) | IC50 (HL-60) | IC50 (NCI-H460)
1 | CNC(=S)N(C)CCNc1c2ccccc2nc2ccccc12 | 11.5 µM | 9.5 µM
2 | CCNC(=O)NCCNC(=O)c1cccc2c(NCCN(C)/C(S)=N/C)c3ccccc3nc12 | > 100 µM | > 100 µM
3 | CCNC(=O)NCCCCNC(=O)c1cccc2c(NCCN(C)/C(S)=N/C)c3ccccc3nc12 | > 100 µM | > 100 µM
4 | C/N=C(\S)N(C)CCNc1c2ccccc2nc2c(C(=O)NCCNC(=O)Nc3ccccc3)cccc12 | > 50 µM | 31.9 µM
5 | C/N=C(\S)N(C)CCNc1c2ccccc2nc2c(C(=O)NCCCCNC(=O)Nc3ccccc3)cccc12 | 0.39 µM | 3.1 µM
6 | C/N=C(\S)N(C)CCNc1c2ccccc2nc2c(C(=O)NCCN(C)C)cccc12 | 1.4 µM | 2.2 µM
7 | C/N=C(\S)N(C)CCNc1c2ccccc2nc2c(C(=O)NCCO)cccc12 | 27.4 µM | 41.1 µM
8 | C/N=C(\S)N(C)CCNc1c2ccccc2nc2c(C(=O)NCCOC(C)=O)cccc12 | 29.5 µM | 17.6 µM
